For 16 molecules, IC50, inhibition and Activity results are on record in ChEMBL document CHEMBL3351575, “Halogenated diarylacetylenes repress c-myc expression in cancer cells” (Bioorg Med Chem Lett, 2014).

Active and inactive are the calls of the source. The calls are words filed in the database; no cut-off is given here. Bounds are passed on as bounds.

Holding throughout (type): functional, cell-based
A short description of experiment [1]: Antiproliferative activity against human LS 174T cells after 4 days by Vi-Cell cell viability analyzer. The settings on record: LS174T, 96 h.
In experiment [2] the test system is LS174T. In words: Inhibition of c-myc expression in human LS 174T cells at 1 uM after 36 hrs by Western blotting analysis. Summed up:
(§1)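 LS174T colon cancer cells exposed to each diarylacetylene at 1 μM for 36 h, alongside a DMSO vehicle control and a reference compound; cell lysates then probed by western blot, with β-tubulin as the loading control.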
On the technique in general: In western blotting, separated proteins are transferred to a membrane and probed.

In experiment [3] the test system is LS174T. Description: Induction of p21([…]/Cip1) expression in human LS 174T cells at 1 uM after 36 hrs by Western blotting analysis. Summed up: as §1

Usually IC50 stands for the midpoint of a concentration-inhibition curve. On to `CN(C)c1ccc(C#Cc2ccccc2)cc1`, for which the IC50 in experiment [1] was greater than 3 µM. Also, the inhibition entry in the experiment with LS174T [2] was “Active”. The result in the experiment on LS174T [3] was Active.

`CN(C)c1ccc(C#Cc2ccc(F)cc2F)cc1` gave an IC50 in experiment [1] of 0.056 µM.

Take `CN(C)c1ccc(C#Cc2c(Cl)cccc2Cl)cc1`: the half-inhibitory concentration (IC50) in experiment [1] was 0.052 µM. Further, the inhibition entry in the experiment on LS174T [2] is “Active”. Besides, the result with LS174T [3] was Active.

Regarding `CN(C)c1ccc(C#Cc2ccccc2F)cc1`, 0.039 µM corresponded to half-maximal inhibition in experiment [1] (IC50). The inhibition entry with LS174T [2] is “Active”. For the same molecule, the outcome in the experiment with LS174T [3] was Active.

`CN(C)c1ccc(C#Cc2cccc(F)c2F)cc1` displayed an IC50 in experiment [1] of 0.119 µM.

Consider `Nc1ccc(C#Cc2c(F)cccc2F)cc1`, for which the IC50 in experiment [1] stood at 0.055 µM.

Turning to `CNc1ccc(C#Cc2c(F)cccc2F)cc1`, in experiment [1], the IC50 was determined as 0.023 µM. Moreover, the inhibition result with LS174T [2] was “Active”. For the same molecule, the result in the experiment with LS174T [3] was Active.

As to `CN(C)c1ccc(C#Cc2c(F)cccc2Cl)cc1`, the IC50 in experiment [1] was determined as 0.019 µM. In the experiment with LS174T [2], the inhibition result is “Active”. In addition, the result in the experiment on LS174T [3] was Active.

`CN(C)c1ccc(C#Cc2ccc(F)c(F)c2)cc1`: in experiment [1], the IC50 is greater than 3 µM. Besides, the inhibition result with LS174T [2] was “Active”. In the experiment with LS174T [3], the outcome was Active.

As for `CN(C)c1ccc(C#Cc2c(F)cccc2F)cc1`, the IC50 in experiment [1] was 0.023 µM. The inhibition result with LS174T [2] is “Active”. Also, in the experiment with LS174T [3], the outcome was Active.

`CN(C)c1ccc(/C=C/c2c(F)cccc2F)cc1` gave an IC50 in experiment [1] of 0.059 µM. Besides, the inhibition result with LS174T [2] was “Active”. Besides, in the experiment on LS174T [3], the outcome was Active.

For the molecule `CN(C)c1ccc(C#Cc2cc(F)ccc2F)cc1`, in experiment [1], the 50% inhibitory concentration (IC50) stood at 0.055 µM.

Molecule `CN(C)c1ccc(C#Cc2ccc(F)cc2)cc1` gave an IC50 in experiment [1] greater than 3 µM. For the same molecule, the inhibition entry in the experiment with LS174T [2] was “Active”. Besides, the result in the experiment with LS174T [3] was Active.

In experiment [1], `CN(C)c1ccc(C#Cc2cccc(F)c2)cc1` registered an IC50 greater than 3 µM. Besides, the inhibition result with LS174T [2] was “Active”. Also, in the experiment with LS174T [3], the outcome was Active.

Consider `CN(C)c1ccc(C#Cc2cc(F)cc(F)c2)cc1`, for which the IC50 in experiment [1] was greater than 3 µM.

`CN(C)c1ccc(C#Cc2ccccc2Cl)cc1` had an IC50 in experiment [1] of 0.031 µM. Further, the inhibition result in the experiment on LS174T [2] is “Active”. Also, the result in the experiment on LS174T [3] was Active.
